This note sets out measurements from ChEMBL document CHEMBL1128340, “Nonpeptidic inhibitors of human leukocyte elastase. 6. Design of a potent, intratracheally active, pyridone-based trifluoromethyl ketone” (J Med Chem, 1995).

In one experiment the target is T1, Neutrophil elastase (Homo sapiens, UniProt P08246).
T1 sequence (P08246 whole entry): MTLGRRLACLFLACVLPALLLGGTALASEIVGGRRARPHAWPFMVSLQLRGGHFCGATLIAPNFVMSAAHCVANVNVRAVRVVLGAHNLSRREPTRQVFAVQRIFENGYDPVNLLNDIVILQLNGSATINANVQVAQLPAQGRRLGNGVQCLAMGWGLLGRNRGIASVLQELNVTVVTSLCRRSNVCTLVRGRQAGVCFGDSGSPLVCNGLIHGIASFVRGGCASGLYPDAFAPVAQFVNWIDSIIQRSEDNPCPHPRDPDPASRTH
The experiment in a line: In vitro inhibition constant (Ki) against human leukocyte elastase (HLE-catalyzed hydrolysis of MeO-Suc-Ala-Ala-Pro-Ala-pNA).

Experiment [1] has as its system Cricetinae gen. sp. Nature of the experiment: Compound at an intratracheal dose of […] was tested in vivo in hamster for the inhibition of elastase-induced lung hemorrhage by acute hemorrhagic assay; Not statistically significant. The experiment is classed as functional, organism-based. Particulars: Cricetulus griseus. The gist of the method:
(§1)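 Hamster acute hemorrhagic assay: test agent given intratracheally at 100 nmol/animal 30 min before intratracheal instillation of 50 μg HLE. Read-out is percent inhibition of elastase-induced lung hemorrhage versus controls. Significance is by Student's t test, P < 0.05; NS means not significant at that dose.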

Experiment [2] concerns Cricetinae gen. sp. The experiment in a line: Compound at an oral dose of 5 mg/Kg was tested in vivo in hamster for the inhibition of elastase-induced lung hemorrhage by acute hemorrhagic assay; Not statistically significant. The experiment is classed as functional, organism-based. The settings on record: Cricetulus griseus.
Experiment [3] deals with Cricetinae gen. sp. Nature of the experiment: Compound at an intratracheal dose of 100 nM was tested in vivo in hamster for the inhibition of elastase-induced lung hemorrhage by acute hemorrhagic assay. The experiment is classed as functional, Cricetulus griseus. The procedure, abridged:
as §1

Experiment [4] relates to Cricetinae gen. sp. Nature of the experiment: Compound at an oral dose of 2.5 mg/Kg was tested in vivo in hamster for the inhibition of elastase-induced lung hemorrhage by acute hemorrhagic assay; Not statistically significant. It is filed as functional, organism-based. Particulars: Cricetulus griseus.

The source made the active and inactive calls. The calls are words filed in the database; no cut-off is given here.

At Neutrophil elastase, `COc1ccc(S(=O)(=O)N[C@H](C(=O)N2CCC[C@H]2C(=O)NC(C(=O)C(F)(F)F)C(C)C)C(C)C)cc1` (stereo partly specified) returned a Ki of 8 nM.

As for `CC(C)C(NC(=O)Cn1c(-c2ccccc2)ccc(NS(=O)(=O)c2ccccc2)c1=O)C(=O)C(F)(F)F` (stereo unspecified), the inhibition result in the experiment with Cricetinae gen. sp. [1] and with Cricetinae gen. sp. [2] was “inactive” throughout.

As to `CC(C)C(NC(=O)Cn1c(-c2ccccc2)ccc(NS(=O)(=O)c2ccc(C(=O)NS(=O)(=O)c3ccc(Cl)cc3)cc2)c1=O)C(=O)C(F)(F)F` (stereo unspecified), the Ki on Neutrophil elastase came to 9.4 nM. Moreover, the Inhibition in the experiment on Cricetinae gen. sp. [3] came to 96%. Besides, the inhibition entry in the experiment on Cricetinae gen. sp. [4] was “inactive”.

In the case of `CC(C)C(NC(=O)Cn1c(-c2ccccc2)ccc(NC=O)c1=O)C(=O)C(F)(F)F` (stereo unspecified), the inhibition result in the experiment on Cricetinae gen. sp. [1] is “inactive”.

For the molecule `Cc1ccccc1S(=O)(=O)NC(=O)c1ccc(S(=O)(=O)Nc2ccc(-c3ccccc3)n(CC(=O)NC(C(=O)C(F)(F)F)C(C)C)c2=O)cc1` (stereo unspecified), the affinity on Neutrophil elastase, expressed as Ki, was 18 nM. The Inhibition in the experiment with Cricetinae gen. sp. [3] was determined as 97%. The inhibition entry in the experiment with Cricetinae gen. sp. [4] was “inactive”.

With `CC(=O)Nc1ccc(S(=O)(=O)Nc2ccc(-c3ccccc3)n(CC(=O)NC(C(=O)C(F)(F)F)C(C)C)c2=O)cc1` (stereo unspecified), the Inhibition in the experiment with Cricetinae gen. sp. [3] worked out at 95%.

For orientation: Ki means a dissociation constant, usually derived from enzyme kinetics or from competition with a known ligand. A high value points to weaker binding. A word on the Inhibition: it is the change of the read-out against control, counted positive when it falls. Low readings indicate little suppression, high ones strong suppression.
